From PubChem BioAssay
Most compounds without a hit are left out; they make up all but 2% or so of the library.
ATG4B inh: ATG4B (human) cysteine protease inhibition; Q9Y4P1; ATG4B cleavage of LC3-PLA2, NBD-HPC fluorescence, 1 h; inhibition, % at 8.33 µM; 340,000 tested, 0.51% active; in the data active means inhibition above about 40%
Target sequence (Q9Y4P1 whole entry, looked up): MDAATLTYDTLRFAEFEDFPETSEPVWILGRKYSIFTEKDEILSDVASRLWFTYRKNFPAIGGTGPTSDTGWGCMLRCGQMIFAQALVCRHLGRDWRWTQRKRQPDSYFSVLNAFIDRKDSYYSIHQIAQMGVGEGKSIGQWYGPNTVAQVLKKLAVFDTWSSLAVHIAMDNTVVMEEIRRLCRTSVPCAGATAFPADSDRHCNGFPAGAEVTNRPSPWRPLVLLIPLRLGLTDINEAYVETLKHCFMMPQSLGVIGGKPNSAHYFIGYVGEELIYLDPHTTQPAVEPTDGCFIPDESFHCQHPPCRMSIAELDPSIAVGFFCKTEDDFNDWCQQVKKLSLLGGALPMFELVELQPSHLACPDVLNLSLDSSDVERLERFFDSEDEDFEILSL
HKDC1 inhibitor: blocks human hexokinase HKDC1 activity; 340,000 tested, 0.16% active; recombinant HKDC1, G6PDH/diaphorase resazurin coupled fluorescence; inhibition, % at 20 µM; Q2TB90;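 active means inhibition above about 35% when tested at 20 µM, limit read from the data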;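 further: plate controls were DMSO wells with enzyme for no effect and DMSO wells lacking enzyme for full effect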
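Test system: recombinant HKDC1 (HK5) hexokinase enzyme, produced in-house; Amount: enzyme 5 µg/mL final; Buffer or medium: Tris pH 8.0 buffer with MgCl2, Tween-20, BSA, BME; Reagent: glucose and ATP substrates; Doses: 20 µM test compound, 1% DMSO; Incubation: 90 min reaction incubation at room temperature, dark; Detection: resorufin fluorescence at 613 nm.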
IMP-1 inhibitor: inhibitors of Pseudomonas aeruginosa IMP-1 metallo-beta-lactamase. purified IMP-1, nitrocefin hydrolysis, epi-absorbance fluorescence. inhibition, % at 5.6 µM. 290,000 tested, 0.45% active. AID 1556;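 active means inhibition above the mean plus 3 SD of all compounds in the same screening run, cut at about 4.5% in these data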;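 further: 0% = IMP-1 with DMSO and 100% = DMSO wells lacking enzyme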
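Material – recombinant IMP-1 enzyme, purified · Amount – IMP-1 0.2 nM before substrate addition · Medium – HEPES buffer pH 7.1 with ZnSO4 and Brij 35 · Timing – 25 °C, 15 min preincubation, 25 min reaction · Measured by – plate fluorescence quenching by hydrolysis product, ex 480/em 530 nm · Read-out – percent enzyme inhibition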
VIM-2 inh: blocks Pseudomonas aeruginosa VIM-2 metallo-beta-lactamase; purified VIM-2, nitrocefin hydrolysis, epi-absorbance fluorescence; inhibition, % at 5.6 µM; 290,000 tested, 0.89% active; AID 1527;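 active means inhibition above the mean of all tested compounds plus 3 SD, cutoff set per screening run, cut at about 7.5% in these data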;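 further: red hydrolysis product quenches plate fluorescence so inhibitors raise well fluorescence; 0% = enzyme with DMSO and 100% = DMSO without enzyme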
PvdQ acylase: P. aeruginosa PvdQ acylase inhibition; purified PvdQ acylase, fluorescence plate reader; inhibition, % at 10 µM; 340,000 tested, 0.063% active; in the data active means inhibition above about 30%, passing the limit was not always enough;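 further: 0% = vehicle neutral wells and 100% = reference inhibitor wells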
MIN6 prolif-1: induces beta-cell replication in MIN6 cells | AID 2380 | 330,000 tested, 0.29% active | MIN6 cells proliferation, ATPlite luminescence, 48 h; cells starved in 0.2% serum; 100% = growth in 10% serum | proliferation, % at 10 µM;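 active means compounds whose signal lies at least 3.5 SD above the mean of all wells on their plate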;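 further: 0% = DMSO-treated cells in low-serum medium and 100% = 10% serum control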
MIN6 prolif-2: MIN6 beta-cell replication induction, confirmed; proliferation increase, % at 50 µM; MIN6 beta-cell proliferation, ATPlite luminescence, 48 h; cells kept in 0.2% serum; scaled between 0.2% and 10% serum; shares compounds with MIN6 prolif-1; 920 tested, under 10 active;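 active means proliferation increase above 40% at any of the four tested concentrations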
Numbers without * were called inactive; . = no result shown.

SMILES	ATG4B inh	HKDC1 inhibitor	IMP-1 inhibitor	VIM-2 inh	PvdQ acylase	MIN6 prolif-1	MIN6 prolif-2
COC(C(=O)Nc1ccnn1C1CCN(Cc2ccc(Cl)s2)CC1)c1ccccc1 (stereo not drawn)	-9	0	-2	-2	-8	3	.
CC1CCN(C(=O)COC(=O)CSc2ccc(C(N)=O)cc2[N+](=O)[O-])CC1	4	2	.	.	-1	0	.
CCCCNc1ccc(S(N)(=O)=O)cc1[N+](=O)[O-]	.	.	-4	-4	.	6.0*	-3
O=C(CSc1nnc(CNC(=O)c2cccs2)o1)Nc1cccc(C(F)(F)F)c1	-14	-2	-4	-1	-7	5.1*	-1
CSc1cccc(NC(=O)CNC(=O)C2CCCCC2)c1	-9	-3	-3	-3	3	11*	-1
COc1ccc(/C=C(\CC(=O)O)c2nc3ccccc3s2)cc1O	-9	6	0	-1	10	1	.
CS(=O)(=O)NCCNc1ccc(Cl)cc1[N+](=O)[O-]	-9	-15	-3	-3	-11	7.7*	-1
O=C(NCc1ccco1)C1CC(=O)N(c2ccc(O)cc2)C1 (stereo not drawn)	-2	-3	-3	-1	5	4.7*	-1
Cc1c(CC(=O)O)c(=O)oc2cc3occ(-c4ccc(F)cc4)c3cc12	4	9	0	1	3	-3	.
O=C(Nc1ccccc1Br)c1cccc2ccccc12	1	-1	.	.	.	8.7*	-3
O=S(=O)(Nc1ccc(Cl)cn1)c1ccc(Cl)cc1	9	1	-2	-2	-8	-3	.
COc1ccc(C(=O)COC(=O)c2cc(S(=O)(=O)N3CCCCC3)ccc2N2CCOCC2)c(OC)c1	-7	2	.	.	-19	11*	1
COc1ccccc1NC(=O)C1CCCN(c2nc(C)cc(C)n2)C1 (stereo not drawn)	-12	4	-4	-4	-9	7.5*	3
COc1ccccc1CNC(=O)COc1cc2c(c3oc(=O)cc(C)c13)CCC(C)(C)O2	-6	24	-3	-3	-16	0	.
Cn1c(OCc2cccnc2)nc2c1c(=O)n(Cc1ccc(F)cc1)c(=O)n2C	-11	-2	-2	1	-11	-3	.
CCOc1ccccc1CN1CCNC(=O)C1CC(=O)N(C)C1CCOCC1 (stereo not drawn)	-10	0	-4	-1	-13	1	.
Cc1cc(=O)oc2cc(NC(=O)C(C)N3C(=O)C4CCCCC4C3=O)ccc12 (stereo not drawn)	-1	-4	.	.	-10	0	.
O=C(c1cc([N+](=O)[O-])ccc1N1CCOCC1)N1CCN(S(=O)(=O)c2ccc(F)cc2)CC1	2	3	.	.	-8	11*	0
CN1C(=O)c2cccc3c(Cl)ccc(c23)C1=O	-5	-15	0	0	-13	6.9*	-1
CCOC(=O)c1c(S(=O)(=O)NCC(=O)Nc2ccc(OC)cc2)c(C)n(C)c1C	-6	-6	-1	1	-13	13*	-2
CCOc1ccc(CCNS(=O)(=O)c2ccc3c(c2)N(C(C)=O)CCO3)cc1OCC	-10	-4	-3	-2	6	15*	-2
Cc1ccc(C)c(S(=O)(=O)NC2CCS(=O)(=O)C2)c1 (stereo not drawn)	2	-4	.	.	-1	12*	-2
O=S(=O)(NCCCNS(=O)(=O)c1c(F)cccc1F)c1ccc2c(c1)OCCO2	-10	0	.	.	2	-4	.
CC(=O)NCCc1nc2cc(NC(=O)COc3ccc(C)cc3)ccc2n1C	-7	-6	-1	-3	-10	9.2*	0
Cc1ccc(C)c(NC(=O)CSc2nnc(C3CCCCC3)o2)c1	-4	-9	-2	-4	-19	4	.
COc1ccc(NC(=O)/C(C#N)=C/c2ccc(OCCN3CCOCC3)c(OC)c2)c(OC)c1	1	1	-2	-1	0	11*	-2
